Here are results for one molecule from ChEMBL document CHEMBL4177603 (Bioorg Med Chem Lett, 2017).

Data set [1] addresses Sodium channel protein type 9 subunit alpha (Rattus norvegicus, UniProt O08562). Briefly: Inhibition of rat Nav1.7 expressed in HEK cells by patch clamp electrophysiology method. It is filed as cell-based. Background: Patch clamp records ionic current or voltage across a cell membrane.
The nature of data set [2]: Renal clearance in dog at 0.3 mg/kg, iv via infusion for 0.5 hrs. It is filed as ADME, organism-based, Canis lupus familiaris, Kidney. As to conditions: in vivo.
Data set [3] in a line: Terminal half-life in dog at 0.3 mg/kg, iv via infusion for 0.5 hrs. In kind it is ADME, organism-based, Canis lupus familiaris. As to conditions: in vivo, read-out: beta t1/2 (converted). The essentials:
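Dog IV pharmacokinetics, with half-life reported as two values: α (initial phase) and β (terminal phase) of the disposition profile.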

Data set [4] in a line: Unbound clearance in dog plasma at 0.3 mg/kg, iv via infusion for 0.5 hrs. It is filed as ADME, organism-based, Canis lupus familiaris. Particulars: in vivo.
Data set [5] can be described thus: Clearance in rat plasma at 0.3 mg/kg, iv via infusion for 1 hr. It is filed as ADME, organism-based.
Data set [6] in a line: Unbound clearance in iv dosed mouse plasma. It is filed as ADME, organism-based. As to conditions: in vivo.
Data set [7] can be described thus: Clearance in iv dosed mouse blood. It is filed as ADME, organism-based. As to conditions: whole blood. The essentials:
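Blood clearance was calculated from the measured plasma clearance and the measured blood:plasma ratio.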

In the next data set the target is Cytochrome P450 2C8 (Homo sapiens, UniProt P10632). Briefly: Inhibition of CYP2C8 (unknown origin). It is filed as ADME.
The nature of data set [8]: Protein binding in rat plasma assessed as fraction unbound. In kind it is ADME, cell-free.
The nature of data set [9]: Intrinsic clearance in dog liver microsomes. In kind it is ADME, Canis lupus familiaris, microsome. As to conditions: read-out: CLH.
Data set [10] can be described thus: Inhibition of cynomolgus monkey Nav1.7 expressed in HEK cells by automated patchXpress electrophysiology method. As to conditions: Macaca fascicularis, HEK293. It is filed as cell-based.
Data set [11] concerns the target D(2) dopamine receptor (Homo sapiens) (UniProt P14416). The experiment in a line: Agonist activity at recombinant human D2S receptor expressed in HEK293 cells assessed as effect on impedance at 10 uM by cellular dielectric spectroscopic method relative to control. It is filed as cell-based.
The target of data set [12] is Muscarinic acetylcholine receptor M2 (Homo sapiens) (UniProt P08172). The experiment in a line: Agonist activity at recombinant human M2 receptor expressed in CHOK1 cells assessed as increase in cAMP accumulation at 10 uM measured after 10 mins by HTRF assay relative to control. In kind it is functional, cell-based. On the technique in general: Cyclic AMP is a second messenger, typically raised through Gs and lowered through Gi signalling.

The target in data set [13] is Muscarinic acetylcholine receptor M3 (Homo sapiens) (UniProt P20309). The experiment in a line: Agonist activity at human M3 receptor expressed in CHOK1 cells assessed as increase in calcium flux at 10 uM by fluorimetric method relative to control. In kind it is functional, cell-based. A general note: Calcium flux is commonly read through the fluorescence of an indicator in the cells.

Data set [14] addresses Substance-P receptor (Homo sapiens) (UniProt P25103). The experiment in a line: Agonist activity at human NK1 receptor expressed in U373MG cells assessed as increase in calcium flux at 10 uM by fluorimetric method relative to control. In kind it is functional, cell-based.
Data set [15] addresses 5-hydroxytryptamine receptor 4 (Homo sapiens) (UniProt Q13639). The experiment in a line: Agonist activity at recombinant human 5-HT4E expressed in CHOK1 cells assessed as increase in cAMP accumulation at 10 uM measured after 30 mins by HTRF assay relative to control. In kind it is functional, cell-based.
The target of data set [16] is Histamine H1 receptor (Homo sapiens) (UniProt P35367). Briefly: Displacement of [3H]pyrilamine from recombinant human H1 receptor at 10 uM after 60 mins by scintillation counting method.
Data set [17] concerns the target Voltage-gated inwardly rectifying potassium channel KCNH2 (Homo sapiens, UniProt Q12809). The experiment in a line: Displacement of [3H]Dofetilide from recombinant human ERG after 60 mins by scintillation counting method.
Data set [18] in a line: Displacement of [3H]diltiazem from L-type calcium channel diltiazem binding site in rat brain after 120 mins by scintillation counting method.
Data set [19] can be described thus: Cytotoxicity against human THLE cells. It is filed as cell-based.
The target of data set [20] is Cholecystokinin receptor type A (Homo sapiens) (UniProt P32238). Briefly: Agonist activity at recombinant human CCK1 receptor expressed in CHOK1 cells assessed as increase in cAMP accumulation at 10 uM after 30 mins by HTRF assay relative to control.

Sequence of Muscarinic acetylcholine receptor M3 (Homo sapiens) (P20309 whole entry, looked up): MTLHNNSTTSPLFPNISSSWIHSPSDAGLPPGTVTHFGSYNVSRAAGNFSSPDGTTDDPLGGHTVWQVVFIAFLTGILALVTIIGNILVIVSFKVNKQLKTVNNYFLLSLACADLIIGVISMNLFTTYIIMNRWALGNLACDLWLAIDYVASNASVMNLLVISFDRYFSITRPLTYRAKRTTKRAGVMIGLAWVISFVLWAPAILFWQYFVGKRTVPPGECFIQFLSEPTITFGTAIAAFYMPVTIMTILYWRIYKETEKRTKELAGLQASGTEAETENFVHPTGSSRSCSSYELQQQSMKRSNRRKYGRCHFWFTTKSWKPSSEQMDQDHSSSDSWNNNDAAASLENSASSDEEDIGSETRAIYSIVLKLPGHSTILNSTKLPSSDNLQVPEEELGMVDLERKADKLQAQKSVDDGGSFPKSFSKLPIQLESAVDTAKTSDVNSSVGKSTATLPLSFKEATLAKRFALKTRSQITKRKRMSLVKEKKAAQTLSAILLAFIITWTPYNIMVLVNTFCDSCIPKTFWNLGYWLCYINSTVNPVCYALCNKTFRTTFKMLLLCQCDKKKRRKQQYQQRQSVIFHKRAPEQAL
Sequence of Sodium channel protein type 9 subunit alpha (O08562 whole entry, the tested form may be a part): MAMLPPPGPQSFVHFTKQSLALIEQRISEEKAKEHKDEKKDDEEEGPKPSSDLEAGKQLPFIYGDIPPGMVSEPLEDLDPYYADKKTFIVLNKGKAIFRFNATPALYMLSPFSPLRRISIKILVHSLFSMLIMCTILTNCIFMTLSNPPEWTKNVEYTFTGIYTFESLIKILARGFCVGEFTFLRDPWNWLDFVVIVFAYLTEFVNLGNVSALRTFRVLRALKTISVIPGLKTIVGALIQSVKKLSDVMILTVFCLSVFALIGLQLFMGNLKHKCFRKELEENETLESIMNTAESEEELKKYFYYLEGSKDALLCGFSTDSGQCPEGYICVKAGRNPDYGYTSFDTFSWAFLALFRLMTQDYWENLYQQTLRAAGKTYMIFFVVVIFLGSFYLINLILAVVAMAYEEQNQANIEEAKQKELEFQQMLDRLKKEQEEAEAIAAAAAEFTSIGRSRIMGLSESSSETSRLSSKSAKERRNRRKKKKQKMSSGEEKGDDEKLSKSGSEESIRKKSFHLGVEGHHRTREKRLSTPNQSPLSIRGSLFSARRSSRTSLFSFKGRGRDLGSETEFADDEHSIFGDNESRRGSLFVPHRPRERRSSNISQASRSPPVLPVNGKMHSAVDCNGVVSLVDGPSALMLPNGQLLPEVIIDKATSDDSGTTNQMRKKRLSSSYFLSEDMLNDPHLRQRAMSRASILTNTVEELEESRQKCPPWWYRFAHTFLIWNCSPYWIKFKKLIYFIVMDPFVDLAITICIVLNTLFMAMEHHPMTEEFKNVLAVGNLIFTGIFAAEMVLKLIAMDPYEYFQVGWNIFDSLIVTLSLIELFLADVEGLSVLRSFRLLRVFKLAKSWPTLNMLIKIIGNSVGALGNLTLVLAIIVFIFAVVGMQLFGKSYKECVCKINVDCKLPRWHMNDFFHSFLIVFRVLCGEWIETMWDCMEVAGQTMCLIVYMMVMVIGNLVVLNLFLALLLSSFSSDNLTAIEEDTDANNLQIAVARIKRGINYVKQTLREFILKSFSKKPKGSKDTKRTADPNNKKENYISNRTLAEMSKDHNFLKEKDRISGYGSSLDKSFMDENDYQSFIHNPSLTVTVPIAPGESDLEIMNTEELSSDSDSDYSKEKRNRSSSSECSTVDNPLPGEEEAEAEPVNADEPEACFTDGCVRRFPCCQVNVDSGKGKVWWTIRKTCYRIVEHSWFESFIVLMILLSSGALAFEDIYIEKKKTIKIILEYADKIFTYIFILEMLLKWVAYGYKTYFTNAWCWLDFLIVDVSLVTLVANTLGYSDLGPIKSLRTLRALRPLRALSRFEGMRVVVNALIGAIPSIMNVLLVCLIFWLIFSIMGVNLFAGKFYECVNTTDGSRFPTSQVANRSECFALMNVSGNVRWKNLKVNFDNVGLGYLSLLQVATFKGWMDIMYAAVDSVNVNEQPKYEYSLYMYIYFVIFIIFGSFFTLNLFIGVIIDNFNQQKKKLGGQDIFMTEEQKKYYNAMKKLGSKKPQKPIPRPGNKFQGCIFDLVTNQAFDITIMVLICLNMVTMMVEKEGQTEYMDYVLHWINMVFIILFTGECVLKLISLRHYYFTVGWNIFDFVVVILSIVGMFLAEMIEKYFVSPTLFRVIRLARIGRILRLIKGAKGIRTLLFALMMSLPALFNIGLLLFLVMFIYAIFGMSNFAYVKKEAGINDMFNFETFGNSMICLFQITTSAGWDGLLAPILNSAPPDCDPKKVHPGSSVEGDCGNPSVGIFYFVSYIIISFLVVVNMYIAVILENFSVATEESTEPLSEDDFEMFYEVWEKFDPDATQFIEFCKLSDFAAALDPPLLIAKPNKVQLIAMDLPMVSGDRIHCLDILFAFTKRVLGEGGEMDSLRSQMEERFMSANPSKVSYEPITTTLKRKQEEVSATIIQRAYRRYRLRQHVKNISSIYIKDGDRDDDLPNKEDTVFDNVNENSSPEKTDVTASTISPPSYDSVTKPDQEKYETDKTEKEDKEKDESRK
Sequence of Substance-P receptor (Homo sapiens) (P25103 whole entry): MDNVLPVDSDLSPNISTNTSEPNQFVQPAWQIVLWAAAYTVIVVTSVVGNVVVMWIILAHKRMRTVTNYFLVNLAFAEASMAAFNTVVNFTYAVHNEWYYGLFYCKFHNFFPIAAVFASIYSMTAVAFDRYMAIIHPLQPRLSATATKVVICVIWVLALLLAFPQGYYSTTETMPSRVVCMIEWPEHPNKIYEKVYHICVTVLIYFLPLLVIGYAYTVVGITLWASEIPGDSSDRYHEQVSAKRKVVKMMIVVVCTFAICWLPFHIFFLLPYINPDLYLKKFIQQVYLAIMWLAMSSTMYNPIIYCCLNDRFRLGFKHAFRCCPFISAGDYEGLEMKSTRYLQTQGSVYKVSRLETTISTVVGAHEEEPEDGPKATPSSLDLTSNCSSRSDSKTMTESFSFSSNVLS
Sequence of Cytochrome P450 2C8 (P10632 whole entry): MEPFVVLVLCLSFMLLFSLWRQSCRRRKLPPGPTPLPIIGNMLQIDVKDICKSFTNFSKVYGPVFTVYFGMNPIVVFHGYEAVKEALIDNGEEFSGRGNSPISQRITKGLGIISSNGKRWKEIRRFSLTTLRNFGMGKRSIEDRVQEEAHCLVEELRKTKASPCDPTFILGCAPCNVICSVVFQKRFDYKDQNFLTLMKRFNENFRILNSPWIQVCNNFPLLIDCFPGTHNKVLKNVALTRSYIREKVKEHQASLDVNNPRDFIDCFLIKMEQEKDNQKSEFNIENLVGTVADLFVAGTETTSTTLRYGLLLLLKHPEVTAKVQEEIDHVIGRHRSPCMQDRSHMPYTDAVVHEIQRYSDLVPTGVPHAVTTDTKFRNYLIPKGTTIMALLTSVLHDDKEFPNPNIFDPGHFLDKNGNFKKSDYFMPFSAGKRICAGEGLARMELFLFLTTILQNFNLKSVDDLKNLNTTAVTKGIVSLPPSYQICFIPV
Sequence of Muscarinic acetylcholine receptor M2 (Homo sapiens) (P08172 whole entry): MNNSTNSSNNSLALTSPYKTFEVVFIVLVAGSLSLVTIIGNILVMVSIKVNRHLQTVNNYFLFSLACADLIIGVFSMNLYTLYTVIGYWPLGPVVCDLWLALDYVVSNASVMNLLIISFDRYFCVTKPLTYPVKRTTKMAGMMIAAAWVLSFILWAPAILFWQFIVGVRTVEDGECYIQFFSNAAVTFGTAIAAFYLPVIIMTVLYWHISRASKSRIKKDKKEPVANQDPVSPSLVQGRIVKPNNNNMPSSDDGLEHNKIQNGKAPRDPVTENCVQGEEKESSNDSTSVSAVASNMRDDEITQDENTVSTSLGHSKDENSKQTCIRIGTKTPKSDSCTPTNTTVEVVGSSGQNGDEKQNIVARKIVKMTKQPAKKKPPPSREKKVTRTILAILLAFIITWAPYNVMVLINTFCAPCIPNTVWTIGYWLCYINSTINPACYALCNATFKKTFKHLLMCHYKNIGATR
Sequence of D(2) dopamine receptor (Homo sapiens) (P14416 whole entry): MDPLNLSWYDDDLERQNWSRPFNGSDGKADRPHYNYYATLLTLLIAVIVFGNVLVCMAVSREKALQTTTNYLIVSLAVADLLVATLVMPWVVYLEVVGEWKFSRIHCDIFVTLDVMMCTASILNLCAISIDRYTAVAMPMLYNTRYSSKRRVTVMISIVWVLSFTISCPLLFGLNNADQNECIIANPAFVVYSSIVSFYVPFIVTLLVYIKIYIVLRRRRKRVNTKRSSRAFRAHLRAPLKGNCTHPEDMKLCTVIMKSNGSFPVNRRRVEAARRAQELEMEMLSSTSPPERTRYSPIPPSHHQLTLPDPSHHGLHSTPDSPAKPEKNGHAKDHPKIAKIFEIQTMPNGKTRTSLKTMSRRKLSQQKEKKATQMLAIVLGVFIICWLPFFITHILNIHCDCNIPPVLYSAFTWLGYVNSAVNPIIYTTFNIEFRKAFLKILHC
Sequence of 5-hydroxytryptamine receptor 4 (Homo sapiens) (Q13639 whole entry): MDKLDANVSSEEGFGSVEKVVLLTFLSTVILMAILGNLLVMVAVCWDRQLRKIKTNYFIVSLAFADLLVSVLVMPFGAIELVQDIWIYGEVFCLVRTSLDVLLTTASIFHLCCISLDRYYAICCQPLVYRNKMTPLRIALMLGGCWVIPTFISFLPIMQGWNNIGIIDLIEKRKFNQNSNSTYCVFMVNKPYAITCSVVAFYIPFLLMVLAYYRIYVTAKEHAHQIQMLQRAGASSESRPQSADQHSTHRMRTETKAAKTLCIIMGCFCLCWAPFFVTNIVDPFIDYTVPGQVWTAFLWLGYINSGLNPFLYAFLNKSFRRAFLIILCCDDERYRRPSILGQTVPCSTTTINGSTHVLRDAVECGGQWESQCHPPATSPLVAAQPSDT

Regarding `N#Cc1cc(S(=O)(=O)Nc2ncns2)ccc1Oc1ccc(-c2cccc(C(F)(F)F)c2)cc1-c1ccnc(CNCCC2CCNCC2)c1`, the IC50 in data set [1] is 75 nM; on Cytochrome P450 2C8 it was 6.17 µM; in [10], < 0.03 nM; in data set [18], 5.3 µM; in data set [19] it was 108 µM. In addition, in [2], the CL renal at 0.5 h was 1.73 mL/day/kg. For the same molecule, in data set [3], the half-life was 354 min. Also, the CL free in data set [4] amounted to 4759 mL/min/kg; in data set [6], 12989 mL/min/kg. The figures for the clearance in data set [5] and in data set [7] were 83.1 mL/min/kg and 67.2 mL/min/kg, respectively. The free fraction (fraction unbound) in data set [8] came to 0.00275. For the same molecule, the microsomal CLint in data set [9] is < 18.1 µL/min/mg. In addition, the Activity in data set [11] was -2%; in data set [12], -9%; in data set [13], 8%; in data set [14] it was 0%; in data set [15], 0%; in data set [20], 4%. For the same molecule, in data set [16], the inhibition turned out to be 29%. The Ki in data set [17] is 1090 nM; in data set [18], 4.12 µM.

Usually IC50 stands for the concentration that gives 50% inhibition. For orientation: clearance means the rate of elimination divided by the concentration. The term fraction unbound denotes the share of the substance not bound to proteins or other matrix. A word on the inhibition: it is the relative decrease from the control value, in per cent. A word on the Ki: it is the equilibrium dissociation constant of an inhibitor or competing ligand from its target.
